Source: the RNAGym collection of RNA variant scans (doi:10.1126/science.aae0568)
Fewer inactive variants are shown than the library holds.

B1: tRNA (parent)
chain: GUUCCGUUGGCGUAAUGGUAACGCGUCUCCCUCCUAAGGAGAAGACUGCGGGUUCGAGUCCCGUACGGAACG

Variants of: B1
Assay: yeast fitness relative to wild type (ratio to wild type); higher = fitter; tRNA-Arg(CCU), competitive growth, 37 C, YPD
Summary of the method: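 Genotype frequency changes were the basis for Darwinian fitness relative to wild type. The frequencies came from 100-nucleotide paired-end sequencing of gene amplicons from the start population and each end population of pooled yeast strains with tRNA-Arg(CCU) gene variants at the native locus. Competition ran in YPD at 37°C for 24 hours in six replicates, genotypes needed ≥ 100 starting reads, and estimates < 0.5 were set to 0.5.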
Work on U28C G38A A40C A45G G48A yielded a yeast fitness of at most 0.5.
Work on U28G C29A C66U yielded a yeast fitness of at most 0.5.
In the case of C29G A45G, the yeast fitness is reported as 0.609.
Variant C29G U32C A42C has a yeast fitness of 0.54.
With C29G C30A C49U the yeast fitness was at most 0.5.
With C29G C34U G52A C60U the yeast fitness was 0.548.
In the case of U28C C33G C66A, the yeast fitness is reported as 0.616.
U28G A69U showed a yeast fitness of 0.789.
With C29G A36G C55U the yeast fitness was at most 0.5.
With U28C A57U A65U the yeast fitness was at most 0.5.
U28C A45C G50A C62U showed a yeast fitness of at most 0.5.
C29A C49A A70G gave a yeast fitness of at most 0.5.
C29G G39C gave a yeast fitness of 0.852.
With C29A A65U the yeast fitness was 0.626.
C29A A65G showed a yeast fitness of 0.667.
For U28C G39C, the yeast fitness was 0.578.
Variant U28G A65C has a yeast fitness of 0.669.
C29G U32A A65U gave a yeast fitness of at most 0.5.
Variant C29G C55U A65C A70U has a yeast fitness of 0.532.
C29A C49G C55U gave a yeast fitness of at most 0.5.
Work on C29A A45C C46G G68C yielded a yeast fitness of at most 0.5.
In the case of C29G C46U C66U, the yeast fitness is reported as 0.606.
With U28C A43G the yeast fitness was 0.976.
With U28C A43C the yeast fitness was 0.758.
For C29A C33G A70G, the yeast fitness was at most 0.5.
Work on U28G G56C yielded a yeast fitness of 0.655.
With C29G G48C C61A the yeast fitness was 0.564.
For C29A U35G, the yeast fitness was at most 0.5.
In the case of C29A U35A, the yeast fitness is reported as 0.672.
With C29G C49U A65C the yeast fitness was at most 0.5.
In the case of U28C G58C C62G A70U, the yeast fitness is reported as at most 0.5.
C29G A36G A65C showed a yeast fitness of at most 0.5.
Work on C29A C31A A40U C49U yielded a yeast fitness of at most 0.5.
In the case of C29A A42U, the yeast fitness is reported as 0.632.
With C29G G50C C66A the yeast fitness was 0.518.
Variant C29G A65G has a yeast fitness of 0.713.
C29G A65C showed a yeast fitness of 0.564.
U28G C31G A45U C46G G58A gave a yeast fitness of 0.529.
C29G A40U G50C showed a yeast fitness of 0.636.
Work on U28G C46G C49U A69C yielded a yeast fitness of at most 0.5.
U28C G68C gave a yeast fitness of 0.884.
C29G C33G G41C C66U gave a yeast fitness of 0.607.
Variant C29A C30G G38U has a yeast fitness of at most 0.5.
Work on U28C G63A A70G yielded a yeast fitness of 0.685.
Variant U28G G38C C62G C66U has a yeast fitness of at most 0.5.
U28G C30U showed a yeast fitness of 0.693.
For C29A A65U G67A, the yeast fitness was 0.5.
Variant C29A C33G U35C C49U A57C C60A has a yeast fitness of 0.644.
In the case of C29G A45G G52C A57U, the yeast fitness is reported as at most 0.5.
With U28C C46G the yeast fitness was 1.08.
Work on U28C C46A yielded a yeast fitness of 0.992.
With C29G U35A G58C C66U the yeast fitness was at most 0.5.
With U28C G44A A57G the yeast fitness was 0.578.
In the case of C29G C49G G63C, the yeast fitness is reported as at most 0.5.
In the case of C29A A70C, the yeast fitness is reported as 0.635.
C29A A70U gave a yeast fitness of 0.891.
Variant C29A C34U A36U has a yeast fitness of 0.568.
For U28C A42C C55U G68C, the yeast fitness was at most 0.5.
C29G U35A G58C gave a yeast fitness of at most 0.5.
With U28C A43C G67C the yeast fitness was 0.528.
With C29A C49A C62A C66U the yeast fitness was at most 0.5.
With U28C G38C G51C the yeast fitness was at most 0.5.
C29A C33G A45C gave a yeast fitness of 0.543.
With C29G G58C the yeast fitness was 0.642.
With C29G C30G C49A G56C C61U the yeast fitness was 0.982.
C29G G48A A65G C66U gave a yeast fitness of at most 0.5.
Work on U28G G41C U53A yielded a yeast fitness of at most 0.5.
U28C G52A C61U A70C showed a yeast fitness of 0.549.
Variant U28C G52A C61U has a yeast fitness of 0.698.
U28C U35A gave a yeast fitness of 0.578.
With U28C C33G G38A U64G the yeast fitness was at most 0.5.
U28G C61A gave a yeast fitness of 0.561.
Variant U28C C31U C60U has a yeast fitness of at most 0.5.
C29A A40U A45C C46A C49A A57G gave a yeast fitness of at most 0.5.
C29G G48A U59C showed a yeast fitness of at most 0.5.
For U28G C46G C49U, the yeast fitness was at most 0.5.
U28C U54G A70U gave a yeast fitness of at most 0.5.
In the case of C29G G50A, the yeast fitness is reported as 0.605.
In the case of C29A U47C, the yeast fitness is reported as 0.713.
Work on U28G U59A A70C yielded a yeast fitness of at most 0.5.
Variant C29G C34U A42G has a yeast fitness of at most 0.5.
Work on U28C U54G A57C C62U yielded a yeast fitness of at most 0.5.
Variant C29G G38C C49U A65U has a yeast fitness of at most 0.5.
